Screening results from PubChem.
A selection: hits, their analogues and other compounds. The true share with any hit is near 3.5%.
Apaf1 inhib – inhibitors of human Apaf-1 apoptosome, primary screen, biochemical, DEVD-Rh110 fluorescence, uHTS. reconstituted apoptosome caspase-3 activity. inhibition, % at 20 µM. 0.71% of 330,000 active; active means inhibition of at least 40% at 20 µM;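 further: plate controls were DMSO wells for no effect and DEVD-CHO caspase inhibitor wells for full effect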
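Medium: Hepes buffer, pH 7.5 / System: biochemical Apaf-1 apoptosome reconstitution / Measured by: Rh110 fluorescence, excitation 480 nm, emission 540 nm / Times: compound with Apaf-1, dATP, procaspase-3 30 min, then 50 min reaction, room temperature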
pPAFAH FP inh – pPAFAH enzyme inhibitors, primary screen, biochemical, fluorescence polarization, human; inhibition, % at 3.39 µM; AID 463082, 2010; 1.5% of 330,000 active; recombinant pPAFAH, FP-rhodamine probe fluorescence polarization; Platelet-activating factor acetylhydrolase (Homo sapiens), Q13093;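 active means inhibition above the mean inhibition across the screen plus 3 SD, cut at about 25% in these data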;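 further: inhibitors block binding of the rhodamine activity-based probe so polarization drops; 0% = enzyme with DMSO and 100% = wells lacking pPAFAH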
PAFAH1B3 FP inh – PAFAH1B3 enzyme inhibitors, primary screen, biochemical, fluorescence polarization, human. Platelet-activating factor acetylhydrolase IB subunit alpha1 (Homo sapiens), Q15102. recombinant PAFAH1B3, FP-rhodamine probe. inhibition, % at 3.39 µM. 0.28% of 340,000 active;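 active means inhibition above the screen-wide average of all tested compounds plus 3 SD, cut at about 25% in these data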;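 further: 0% = enzyme with DMSO only and 100% = wells lacking PAFAH1B3 protein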
PREPL inhibitor – PREPL enzyme inhibitors, primary screen, biochemical, fluorescence polarization. recombinant PREPL, fluorescence polarization activity-based probe. inhibition, % at 5.96 µM. 0.68% of 320,000 active. AID 2751, 2010; in the data active means inhibition above about 43%;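 further: 0% = enzyme with DMSO and 100% = wells lacking enzyme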
PAFAH1B2 inh – PAFAH1B2 enzyme inhibitors, primary screen, biochemical, fluorescence polarization, human; AID 492953, 2010; recombinant PAFAH1B2, FP-rhodamine activity probe; inhibition, % at 3.39 µM; Platelet-activating factor acetylhydrolase IB subunit alpha2 (Homo sapiens), P68402; 1.2% of 340,000 active;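 active means inhibition above the mean of all tested compounds plus 3 SD, cut at about 24% in these data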;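 further: 0% = enzyme with DMSO and 100% = wells lacking PAFAH1B2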
PAFAH2 FP inh – PAFAH2 enzyme inhibitors, primary screen, biochemical, fluorescence polarization, human; inhibition, % at 3.39 µM; 0.99% of 340,000 active; recombinant PAFAH2, FP-rhodamine activity probe;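 active means inhibition above the mean over all tested compounds plus 3 SD, cut at about 30% in these data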;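 further: inhibitors block probe labeling of enzyme so polarization drops; 0% = enzyme with DMSO and 100% = wells lacking PAFAH2 protein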
* hit, by the source's call; . = no result given.

SMILES	Apaf1 inhib	pPAFAH FP inh	PAFAH1B3 FP inh	PREPL inhibitor	PAFAH1B2 inh	PAFAH2 FP inh
COc1ccc(NC(=O)CNCc2ccc(Cl)cc2)cc1S(=O)(=O)N1CCOCC1	-6	1	3	35	2	2
C#CCOCCOCCOCCNc1nc(N2CCN(C(=O)CCCCCCCCCCNC(=O)[C@@H](CCSC)n3cc(CCO)nn3)CC2)nc(N2CCN(C(=O)CCCCCCCCCCNC(=O)[C@@H]([C@H](C)O)n3cc(C)nn3)CC2)n1	34	9	-1	9	-5	-10
Cc1ccc(COc2ccc(/C=N/O)cc2)cc1	5	1	1	0	33*	1
Cc1ccc(NS(=O)(=O)c2cccc(C(=O)N/N=C/c3ccc4c(c3)OCCO4)c2)c(C)c1	11	32*	-34	-10	-14	-60
CN(C)c1cccc2c1c(NC(=O)Nc1ccc(F)cc1F)nn2C	-4	7	0	9	2	4
COc1ccc(CNC(=O)[C@H](C)NC(=O)C2CCN(S(=O)(=O)c3ccc(F)cc3)CC2)cc1	-7	1	14	-3	6	-1
CCOC(=O)C1CCCN(S(=O)(=O)c2cc3c4c(c2)CCN4C(=O)CC3)C1 (centres undefined)	10	6	5	22	1	-3
O=C(OCc1ccc(Br)cc1)c1ccncc1	8	-3	4	3	12	0
CCN(C(=O)c1cccc(S(=O)(=O)N(C)C)c1)C12CC3CC(CC(C3)C1)C2	17	5	0	4	11	6
O=C(COC(=O)/C=C/c1ccc(OC(F)F)cc1)Nc1ccc(N2CCOCC2)cc1	0	8	4	13	3	2
Cc1ccc(NC(=O)CCSCCC(=O)Nc2ccc(C)c(C)c2)cc1C	6	5	-8	0	29*	-15
CCC1Nc2ncnc(N3CCc4ccccc4C3)c2N(Cc2ccc(Cl)cc2)C1=O (centres undefined)	36	6	-7	-5	26*	2
CC(OC(=O)[C@H](C)NC(=O)c1ccccc1Cl)C(=O)NCc1ccc2c(c1)OCO2 (some centres undefined)	7	5	9	-2	4	4
N#CC1(NC(=O)COC(=O)c2cc([N+](=O)[O-])ccc2N2CCCC2)CCCCC1	9	2	4	7	0	0
Cc1ccc(SCC(=O)Nc2cc([N+](=O)[O-])ccc2O)cc1	5	6	9	1	82*	49*
CN(CCC1CCOCC1)C(=O)CC1C(=O)NCCN1Cc1c(F)cccc1Cl (centres undefined)	13	-4	11	4	0	-4
CC1CCN(S(=O)(=O)c2ccc3c(c2)N(CC(=O)NCCCOC(C)C)C(=O)CO3)CC1	3	0	-1	5	6	4
Cc1nc(SCC(=O)NCC2CCCO2)c2cc(-c3ccccc3)sc2n1 (centres undefined)	15	13	-3	15	-6	2
S=c1[nH]nc(-c2ccco2)n1C1CCCCC1	-5	4	10	1	26*	4
COc1cc2cc(C(C)(C)O)oc(=O)c2cc1OC	-8	33*	9	8	11	-13
O=C(CNS(=O)(=O)c1ccccc1)NCC(=O)OCc1ccc(Br)cc1	5	8	3	-2	45*	18
CN(CC(=O)Nc1ccc(F)cc1)C(=O)COC(=O)c1ccc(=O)n(Cc2ccccc2)n1	-6	29*	3	7	5	2
O=C(CN1C(=O)c2ccccc2S1(=O)=O)NC1CCCCCC1	7	-1	1	15	6	4
Nc1ccc(N=Nc2ccccc2)c2cccnc12	22	28*	13	39	4	9
O=C(O)CCC(=O)NNC(=O)COc1ccc2ccccc2c1Br	-3	1	.	-5	.	.
COc1ccc(NS(=O)(=O)c2cccc(C(=O)NNC(=O)CNC(=O)c3ccc(C)cc3)c2)cc1	-1	34*	13	8	1	4
